The source made the active and inactive calls. No cut-off for these calls is given here.
Legend:
HeLa = test: Cytotoxicity against human HeLa cells after 96 hrs by resazurin-based spectrofluorimetric method; type: cell-based
Summary of the method: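 HeLa cells in RPMI 1640 + 10% serum were seeded at 10^5/mL and incubated 24 h at 37 °C, 5% CO2. Compound dilutions were then added in duplicate, with DMSO at most 1% final. After 96 h, resazurin was added; after a further 3 h at 37 °C, fluorescence was read at ex 550/em 590 nm.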

[1] = Selectivity index, ratio of IC50 for human HeLa cells to IC50 for promastigote form of Leishmania major MHOM/IL/81/BNI; type: toxicity, cell-based; details: read-out: Ratio IC50
Leishmania major [2] = test: Antileishmanial activity against promastigote form of Leishmania major MHOM/IL/81/BNI after 96 hrs by resazurin-based spectrofluorimetric method; type: functional, organism-based
Summary of the method: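 Promastigotes were maintained in Schneider's medium + 13% heat-inactivated FBS at 26 °C. They were seeded at 10^6/mL and exposed to compound for 96 h at 26 °C; DMSO was at most 1% final. Resazurin was added 4 h before reading, with fluorescence at ex 550/em 590 nm. IC50 values are means of at least three determinations.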

[3] = Inhibition of pig brain CK1delta/epsilon using RRKHAAIGpSAYSITA as substrate and [32gammaP]ATP after 30 mins by scintillation counting; set-up: species or system Sus scrofa
Summary of the method: (§1)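 Kinase reactions at 30 °C for 30 min with 15 µM [γ-33P]ATP and 25 µM CKS peptide, in buffer A (Mops pH 7.2, EGTA, MgCl2, DTT, vanadate). Porcine-brain CK1δ/ε was run in three-fold diluted buffer A. LmCK1.2 was His-tagged, expressed in E. coli and cobalt-purified. Reactions were spotted on P81 paper, washed in 1% phosphoric acid, and counted by scintillation. After blank subtraction, activity is expressed as % of the uninhibited maximum, with DMSO controls.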

[4] = Methanol-buffer partition coefficient, log D of the compound by RP-HPLC analysis at pH 7.5; type: physicochemical
Summary of the method: (§2)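 Log D was determined by RP-HPLC on a C18 column with methanol and aqueous buffer: 0.01 M acetic acid for pH 4.5, and 0.01 M ammonium acetate for […]. Dead time was taken from thiourea. Extrapolated log kw was calibrated against 30 OECD reference substances, and log D read by interpolation for each pH.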

[5] = Inhibition of Leishmania major recombinant His-tagged CK1.2 using RRKHAAIGpSAYSITA as substrate and [32gammaP]ATP after 30 mins by scintillation counting; summary of the method: as §1
[6] = Methanol-buffer partition coefficient, log D of the compound by RP-HPLC analysis at pH 4.5; type: physicochemical; summary of the method: as §2
Leishmania major [7] = test: Antileishmanial activity against amastigote form of Leishmania major MHOM/IL/81/BNI infected in Balb/c mouse peritoneal macrophages assessed as inhibition of intracellular amastigote burden at 10 uM […] by May-Grunwald-Geimsa staining; type: functional
Summary of the method: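 Peritoneal macrophages from Balb/c mice at 1.5×10^5 cells/mL in RPMI 1640 + 15% FBS on glass slides, allowed to attach for 24 h (37 °C, 5% CO2). They were then infected with stationary-phase promastigotes (1.5×10^5/mL) for 24 h, washed, and exposed to 10 µM compound. Medium plus drug was renewed at 48 h. After 2 more days, cells were methanol-fixed, Giemsa-stained, and amastigotes counted per 100 macrophages in duplicate wells.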

Leishmania major [8] = test: Inhibition of Leishmania major PKC
Leishmania major [9] = test: Antileishmanial activity against amastigote form of Leishmania major MHOM/IL/81/BNI infected in Balb/c mouse peritoneal macrophages assessed as inhibition of intracellular amastigote burden at 1 uM after 48 hrs by May-Grunwald-Geimsa staining; type: functional

| SMILES | IC50 (HeLa) | selectivity ratio [1] | IC50 (Leishmania major [2]) | IC50 [3] | chromatographic logD [4] | IC50 [5] | chromatographic logD [6] | inhibition at 10 µM (Leishmania major [7]) | inhibition (Leishmania major [8]) | inhibition at 1 µM (Leishmania major [9]) |
| --- | --- | --- | --- | --- | --- | --- | --- | --- | --- | --- |
| Oc1ccc(-c2c(-c3ccccc3)nc3ccccn23)cc1 | 16 µM | 0.4 | 40 µM | – | – | – | – | – | – | – |
| Nc1ccc(-c2c(-c3ccccc3)nc3ccccn23)cc1 | 28.1 µM | 0.65 | 43 µM | – | – | – | – | – | – | – |
| CC(C)(C)C(=O)Oc1ccc(-c2c(-c3ccccc3)nc3ccccn23)cc1 | 38 µM | 5.43 | 7 µM | > 10 µM | 5.9 | > 10 µM | 4.04 | 95% | inactive | – |
| c1ccc(-c2nc3ccccn3c2-c2ccccc2)cc1 | 31 µM | 1.38 | 22.5 µM | > 10 µM | 4.5 | > 10 µM | 2.15 | 84% | – | – |
| Fc1ccccc1-c1nc2ccccn2c1-c1cccnc1 | 29 µM | 0.83 | 34.8 µM | – | – | – | – | – | – | – |
| COc1ccccc1-c1nc2ccccn2c1-c1ccccc1 | 24 µM | 1.32 | 18.2 µM | – | – | – | – | – | – | – |
| Fc1ccc(-c2nc3ccccn3c2-c2ccccc2)cc1 | 72 µM | 3.13 | 23 µM | – | – | – | – | – | – | – |
| c1ccc(-c2nc3ccccn3c2-c2ccncc2)cc1 | 25 µM | 3.85 | 6.5 µM | 0.25 µM | 2.87 | 0.3 µM | 2.03 | 32% | – | – |
| Cc1ccc(-c2c(-c3ccccc3)nc3ccccn23)cc1 | 4 µM | 1 | 4 µM | > 10 µM | 5.13 | > 10 µM | 2.61 | 96% | – | – |
| N=C(N)c1ccc(OCCCCCOc2ccc(C(=N)N)cc2)cc1 [PENTAMIDINE] | 15 µM | 3.13 | 4.8 µM | – | – | – | – | 99% | – | – |
| O=[N+]([O-])c1ccc(-c2c(-c3ccccc3)nc3ccccn23)cc1 | 27 µM | 5.51 | 4.9 µM | > 10 µM | 4.35 | > 10 µM | 3.29 | 68% | – | – |
| Clc1cc(Cl)cc(-c2nc3ccccn3c2-c2ccccc2)c1 | 67 µM | 1.71 | 39 µM | > 10 µM | 6.1 | > 10 µM | 5.58 | – | inactive | 71% |
| N#Cc1ccc(-c2c(-c3ccccc3)nc3ccccn23)cc1 | – | – | > 100 µM | – | – | – | – | – | – | – |
| Clc1cccc(-c2nc3ccccn3c2-c2ccccc2)c1 | 5 µM | 1.14 | 4.4 µM | > 10 µM | 5.25 | > 10 µM | 3.91 | 94% | – | – |
| CCOC(=O)c1ccc(-c2nc3ccccn3c2-c2ccccc2)cc1 | 346 µM | 8.65 | 40 µM | > 10 µM | 5.46 | > 10 µM | 4.26 | 86% | inactive | – |
| Fc1ccc(-c2nc3ccccn3c2-c2cccnc2)cc1 | 87 µM | 2.27 | 38.3 µM | – | – | – | – | – | – | – |

| SMILES | IC50 (HeLa) | selectivity ratio [1] | IC50 (Leishmania major [2]) | IC50 [3] | chromatographic logD [4] | IC50 [5] | chromatographic logD [6] | inhibition at 10 µM (Leishmania major [7]) | inhibition (Leishmania major [8]) | inhibition at 1 µM (Leishmania major [9]) |
| --- | --- | --- | --- | --- | --- | --- | --- | --- | --- | --- |
| COc1ccc(-c2c(-c3ccccc3)nc3ccccn23)cc1 | 14 µM | 1.92 | 7.2 µM | 0.63 µM | 4.58 | 1.2 µM | 2.31 | 71% | – | – |
| c1ccc(-c2nc3ccccn3c2-c2ccsc2)cc1 | 35 µM | 2.45 | 14.3 µM | – | – | – | – | – | – | – |
| COc1ccc(-c2nc3ccccn3c2-c2cccc([N+](=O)[O-])c2)cc1 | 30 µM | 2.14 | 14 µM | – | – | – | – | – | – | – |
| Clc1cc(Cl)cc(-c2nc3ccccn3c2-c2cccnc2)c1 | 28 µM | 0.89 | 31.4 µM | – | – | – | – | – | – | – |
| c1ccc(-c2nc3ccccn3c2-c2cncnc2)cc1 | – | – | > 100 µM | – | – | – | – | – | – | – |
| Fc1ccccc1-c1nc2ccccn2c1-c1ccccc1 | 18 µM | 0.46 | 39 µM | – | – | – | – | – | – | – |
| O=[N+]([O-])c1cccc(-c2c(-c3ccc(F)cc3)nc3ccccn23)c1 | – | – | > 100 µM | – | – | – | – | – | – | – |
| COc1ccc(-c2nc3ccccn3c2-c2ccccc2)cc1 | 48 µM | 1.8 | 26.6 µM | > 10 µM | 4.59 | > 10 µM | 2.04 | 85% | – | – |
| Clc1cc(Cl)cc(-c2c(-c3ccccc3)nc3ccccn23)c1 | 18 µM | 2.34 | 7.7 µM | > 10 µM | 5.88 | > 10 µM | 4.53 | 79% | – | – |
| CCOC(=O)c1ccc(-c2c(-c3ccccc3)nc3ccccn23)cc1 | 5 µM | 0.96 | 5.2 µM | 7.1 µM | 5.19 | 4 µM | 3.59 | 18% | – | – |
| O=[N+]([O-])c1ccc(-c2nc3ccccn3c2-c2ccccc2)cc1 | 554 µM | 18.5 | 30 µM | > 10 µM | 4.65 | > 10 µM | 4.2 | 84% | inactive | – |
| NC(=O)c1ccc(-c2c(-c3ccccc3)nc3ccccn23)cc1 | 27 µM | 1 | 27 µM | – | – | – | – | – | – | – |
| O=C(O)c1ccc(-c2c(-c3ccccc3)nc3ccccn23)cc1 | – | – | > 100 µM | – | – | – | – | – | – | – |
| c1ccc(-c2nc3ccccn3c2-c2cccnc2)cc1 | 4 µM | 0.18 | 22.5 µM | – | – | – | – | – | – | – |
| CC(=O)Oc1ccc(-c2c(-c3ccccc3)nc3ccccn23)cc1 | 40 µM | 2.5 | 16 µM | – | – | – | – | – | – | – |
